The source of these data is ChEMBL document CHEMBL3734704, “Synthesis and Biological Evaluation of Novel Bouchardatine Derivatives as Potential Adipogenesis/Lipogenesis Inhibitors for Antiobesity Treatment” (J Med Chem, 2015).

The structures appear in SMILES notation. Calls of active or inactive are those of the source. The rule behind the calls is not given here. A value given as a limit tells only on which side of the number the result lay.

The term inhibition denotes the drop in the measured response relative to a control, in per cent.

The nature of test [1]: Downregulation of PPAR-gamma mRNA level in mouse 3T3L1 cells at 0.3 to 3 uM after 24 hrs by RT-PCR analysis. In kind it is functional, cell-based. The conditions noted are these: 3T3-L1. In short, it runs like this: (§1)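 3T3-L1 preadipocytes in adipogenic cocktail with compound (0.3-3.0 µM; 3 µM for the 2 h and 24 h time course). Total RNA extracted, cDNA made from 1 µg RNA with oligo primer, then PCR: 95 °C 10 min, 35 cycles of 95 °C 30 s, annealing 45 s, 72 °C 1 min, final 72 °C 10 min. Normalized to actin; n = 3.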

Test [2] can be described thus: Downregulation of PPAR-gamma level in mouse 3T3L1 cells at 0.3 to 3 uM after 3 days by western blot analysis. In kind it is functional, cell-based. The settings on record: 3T3-L1. In a few lines: (§2)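 3T3-L1 preadipocytes incubated in adipogenic cocktail with or without compound (0.3, 1.0, 3.0 µM) for the stated periods. Protein levels measured by Western blot (RIPA lysis, PVDF, BSA block, primary 16 h at 4 °C, HRP secondary), normalized to GAPDH/Tubulin and expressed relative to controls; n = 3.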
On the technique in general: In western blotting, separated proteins are transferred to a membrane and probed.

Test [3] deals with 3T3-L1. The test is described as follows: Induction of apoptosis in mouse 3T3L1 cells assessed as viable cells at 0.3 uM after 24 hrs by annexin-V-FITC and PI staining based flow cytometry (reference value: 98.95%). In kind it is functional. The settings on record: 3T3-L1, 24 h, read-out: Activity. On the technique in general: A flow cytometer gives signals particle by particle.

Test [4] in a line: Upregulation of LKB1 expression in mouse 3T3L1 cells at 3 uM after 10 mins by western blot analysis. The class given is functional, cell-based. The settings on record: 3T3-L1. In a few lines:
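During 3T3-L1 differentiation with adipogenic cocktail, cells were treated with 3 µM compound for 10 min, 2 h or 24 h. Lysates in RIPA with protease/phosphatase inhibitors were run on SDS-PAGE and Western blotted. Proteins were normalized to GAPDH and expressed relative to the 10 min DMSO group, which was set at 100%; n = 3 independent experiments.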

The nature of test [5]: Decrease in triglyceride level in mouse 3T3L1 cells at 1 uM measured during 3 to 6 days by oil red O staining based microscopic analysis. In kind it is functional, cell-based. The conditions noted are these: 3T3-L1. In a few lines:
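3T3-L1 cells given 1 µM compound during day 0-3, 0-6, 0-9, 3-6, 3-9 or 6-9 of differentiation. On Day 9, intracellular lipid measured by TG assay (Triton lysate, GPO-POD kit, per protein) and by Oil Red O staining with microscopy; n = 3.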

The test system of test [6] is 3T3-L1. Kind of test: Induction of apoptosis in mouse 3T3L1 cells assessed as late apoptotic cells at 1 uM after 24 hrs by annexin-V-FITC and PI staining based flow cytometry (reference value: 0.03%). The class given is functional.
Test [7] relates to 3T3-L1. Kind of test: Induction of apoptosis in mouse 3T3L1 cells assessed as viable cells at 1 uM after 24 hrs by annexin-V-FITC and PI staining based flow cytometry (reference value: 98.95%). The class given is functional. The settings on record: 3T3-L1, 24 h, read-out: Activity.
Test [8] in a line: Cell cycle arrest in mouse 3T3L1 cells assessed as number of cells at S phase at 3 uM after 24 hrs by flow cytometry (reference value: 18.1%). In kind it is functional, cell-based. The conditions noted are these: 3T3-L1.
The target in test [9] is T1, Serine/threonine-protein kinase STK11 (Mus musculus) (UniProt Q9WTK7).
T1 sequence (whole entry): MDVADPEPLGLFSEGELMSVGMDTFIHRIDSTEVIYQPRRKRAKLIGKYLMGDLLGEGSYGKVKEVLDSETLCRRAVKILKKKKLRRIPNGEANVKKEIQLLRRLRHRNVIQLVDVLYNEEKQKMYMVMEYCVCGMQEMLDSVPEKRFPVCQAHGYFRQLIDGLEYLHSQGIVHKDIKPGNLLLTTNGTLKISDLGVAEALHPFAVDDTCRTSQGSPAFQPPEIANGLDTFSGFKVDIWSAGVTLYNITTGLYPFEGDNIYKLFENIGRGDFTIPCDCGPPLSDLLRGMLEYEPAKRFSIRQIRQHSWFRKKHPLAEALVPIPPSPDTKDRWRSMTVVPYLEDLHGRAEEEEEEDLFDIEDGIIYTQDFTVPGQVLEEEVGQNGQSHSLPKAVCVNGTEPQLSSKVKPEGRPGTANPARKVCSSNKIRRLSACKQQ
Kind of test: Activation of LKB1-mediated ACC in mouse 3T3L1 cells assessed as increase in phophorylated ACC level at 3 uM by western blot analysis. In kind it is cell-based. The settings on record: 3T3-L1, TDE = time-dependent effect. In short, it runs like this: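 3T3-L1 preadipocytes held in adipogenic cocktail with or without compound at 3 µM, time course (10 min, 2 h, 24 h) during differentiation. Lysis in RIPA with protease/phosphatase inhibitors, SDS-PAGE, PVDF, BSA block, primary antibody 16 h at 4 °C, HRP secondary. Bands normalized to GAPDH, with the 10 min DMSO group set as 100%; n = 3.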

In test [10] the test system is 3T3-L1. The test is described as follows: Induction of apoptosis in mouse 3T3L1 cells assessed as late apoptotic cells at 0.3 uM after 24 hrs by annexin-V-FITC and PI staining based flow cytometry (reference value: 0.03%). In kind it is functional.
Test [11] deals with 3T3-L1. The test is described as follows: Inhibition of cell differentiation in mouse 3T3L1 cells assessed as delayed time point of cell contact inhibition at 0.5 uM for 9 days. The class given is functional. In short, it runs like this: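 3T3-L1 preadipocytes were induced to differentiate (IBMX/dexamethasone/insulin for 3 days, then insulin) with compound added from day 0 at 0.5 or 5 µM; DMSO vehicle served as control. Cells were collected and counted every day to follow proliferation and to find when contact inhibition resumed.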

Test [12] in a line: Downregulation of SCD-1 level in mouse 3T3L1 cells after 6 days by western blot analysis. The class given is functional, cell-based. The settings on record: 3T3-L1. In short, it runs like this:
as §2

The nature of test [13]: Cell cycle arrest in mouse 3T3L1 cells assessed as number of cells at G2/M phase at 1 uM after 24 hrs by flow cytometry (reference value: 37.2%). The class given is functional, cell-based. The settings on record: 3T3-L1.
The nature of test [14]: Cell cycle arrest in mouse 3T3L1 cells assessed as number of cells at G2/M phase at 3 uM after 24 hrs by flow cytometry (reference value: 37.2%). The conditions noted are these: 3T3-L1. The class given is functional, cell-based.
Another test concerns HepG2. The test is described as follows: Decrease in cholesterol level in human HepG2 cells at 1 uM after 24 hrs by […] assay in presence of 0.5 mM oleic acid sodium. The class given is functional. In a few lines:
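HepG-2 cells seeded, then after 24 h exposed to 0.5 mM oleic acid sodium plus compound (1 µM; dose series up to 10 µM) for 24 h, DMSO vehicle. Cells lysed in 0.2% Triton X-100 for 1 h, sonicated, centrifuged. Triglyceride measured by GPO-POD kit and cholesterol by kit, both normalized to BCA protein; n = 3.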

A short description of test [15]: Downregulation of C/EBP beta mRNA level in mouse 3T3L1 cells at 0.3 to 3 uM after 24 hrs by RT-PCR analysis. The class given is functional, cell-based. The conditions noted are these: 3T3-L1. In short, it runs like this: as §1
For test [16], the system named is 3T3-L1. The test is described as follows: Inhibition of adipogenesis in mouse 3T3L1 cells assessed as reduction in mature adipocytes number at 1 uM measured during 0 to 3,0 to 6,0 to 9, 3 to 6, 3 to 9 and 6 to 9 days by oil red O staining based microscopic analysis. The class given is functional, cell-based. In short, it runs like this:
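Differentiation was induced two days post-confluence (day 0) with IBMX/dexamethasone/insulin for 3 days, then insulin medium. Compound at 1 µM was present during days 0-3, 0-6, 0-9, 3-6, 3-9 or 6-9. On day 9, cells were fixed in 4% formaldehyde, stained with Oil Red O for 30 min, and imaged by microscopy. A TG assay was also run; DMSO vehicle served as control.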

Test [17] is described as follows: Downregulation of C/EBP alpha mRNA level in mouse 3T3L1 cells at 0.3 to 3 uM after 24 hrs by RT-PCR analysis. In kind it is functional, cell-based. The conditions noted are these: 3T3-L1. In short, it runs like this: as §1

For the molecule `O=Cc1c(-c2nc(NCCN3CCCC3)c3ccccc3n2)[nH]c2ccccc12`, the inhibition entry (in test [1]; in test [2]; in test [15]; in the test with 3T3-L1 [16]; in test [17]) was “Active” each time. In addition, in the test on 3T3-L1 [3], the viability at 0.3 µM is 96.5%. Also, in [4], the result was Active. Moreover, the inhibition in [5] is 80%; in test [12], “Dose-dependent effect”. Besides, the Activity with 3T3-L1 [6] was 0.25%; in test [8], 3.3%; in test [9], “tde”; in the test on 3T3-L1 [10], 0.47%; in test [13] it was 46.9%; in [14], 57.9%. Besides, the viability at 1 µM in the test on 3T3-L1 [7] is 98%. In the test with 3T3-L1 [11], the Time stood at 6 days. Further, the “inhibition (INH)” value in the test with HepG2 is below 10%.
